# Calls of active or inactive are those of the source. No cut-off for these calls is given here.
# Columns and labels:
# [1] = target: T1, Metabotropic glutamate receptor 5 (Homo sapiens, UniProt P41594); test: Displacement of [3H]M-MPEP from mGluR5 (unknown origin) at 1 uM measured after 60 mins relative to control
# How it was run: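 Rat cerebrocortical membranes or membranes from A18 cells expressing human mGlu5a, incubated with [³H]M-MPEP and test compound at 1 µM in 50 mM Tris pH 7.6 with 2 mM MgCl₂ and 2 mM CaCl₂, 60 min at 25°C. Non-specific binding was taken with […]. Result is % displacement, run in duplicate or triplicate.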
# Target sequence in this assay (P41594 21-1212 limits assumed): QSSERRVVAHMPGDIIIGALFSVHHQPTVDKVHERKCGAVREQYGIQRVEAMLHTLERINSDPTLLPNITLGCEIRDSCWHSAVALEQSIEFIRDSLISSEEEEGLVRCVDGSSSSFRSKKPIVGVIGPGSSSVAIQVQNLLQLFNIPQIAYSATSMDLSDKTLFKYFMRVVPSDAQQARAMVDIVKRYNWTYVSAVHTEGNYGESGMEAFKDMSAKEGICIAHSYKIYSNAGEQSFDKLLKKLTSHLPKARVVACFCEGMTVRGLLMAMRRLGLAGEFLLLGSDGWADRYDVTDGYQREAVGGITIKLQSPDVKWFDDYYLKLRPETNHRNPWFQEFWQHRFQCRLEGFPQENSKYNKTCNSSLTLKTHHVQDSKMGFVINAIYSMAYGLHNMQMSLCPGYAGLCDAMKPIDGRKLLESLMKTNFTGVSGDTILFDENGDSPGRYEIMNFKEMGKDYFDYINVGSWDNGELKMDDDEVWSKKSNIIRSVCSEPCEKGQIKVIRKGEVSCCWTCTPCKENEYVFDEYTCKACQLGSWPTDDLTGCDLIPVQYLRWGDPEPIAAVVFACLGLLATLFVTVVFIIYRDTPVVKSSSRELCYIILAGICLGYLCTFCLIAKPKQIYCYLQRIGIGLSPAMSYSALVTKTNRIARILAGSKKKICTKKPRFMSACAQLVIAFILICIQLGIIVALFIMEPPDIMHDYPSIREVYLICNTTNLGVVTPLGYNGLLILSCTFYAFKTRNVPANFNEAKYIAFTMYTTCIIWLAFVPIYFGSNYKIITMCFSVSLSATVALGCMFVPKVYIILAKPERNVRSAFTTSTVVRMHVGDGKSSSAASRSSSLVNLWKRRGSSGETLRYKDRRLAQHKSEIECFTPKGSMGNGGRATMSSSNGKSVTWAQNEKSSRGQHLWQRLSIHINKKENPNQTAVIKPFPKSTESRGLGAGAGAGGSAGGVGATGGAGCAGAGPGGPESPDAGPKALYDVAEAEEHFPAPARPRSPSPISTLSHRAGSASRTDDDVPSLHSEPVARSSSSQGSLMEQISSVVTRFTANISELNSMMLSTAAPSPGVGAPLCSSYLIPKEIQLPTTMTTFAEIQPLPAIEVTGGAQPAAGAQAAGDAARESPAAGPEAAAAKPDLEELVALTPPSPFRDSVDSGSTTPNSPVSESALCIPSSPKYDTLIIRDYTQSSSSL
# Rattus norvegicus = test: Anxiolytic activity in ip dosed rat assessed as increase in water drinking time during punished period by Vogel punished drinking conflict test; type: functional; details: read-out: MED
# How it was run: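 Rats were water-deprived 48 h. On test day, compound was given i.p. in 5% Tween/distilled water at 1, 3 or 10 mg/kg, n=8 per dose. A 30-s unpunished drinking period followed. Comparison to vehicle was by ANOVA with Duncan post-hoc, giving MED.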
# [2] = target: T1, Metabotropic glutamate receptor 5; test: Displacement of [3H]M-MPEP from mGluR5 (unknown origin) measured after 60 mins
# How it was run: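 The [³H]M-MPEP competition used rat cortical membranes or human mGlu5a A18 cell membranes in Tris pH 7.6 buffer with MgCl₂ and CaCl₂, 60 min at 25°C. Curves were generally 7 concentrations in duplicate or triplicate. IC50 was converted to Ki by Cheng–Prusoff, with Kd from a Scatchard plot. Non-specific binding was defined with M-MPEP.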
# Target sequence in this assay (P41594 whole entry): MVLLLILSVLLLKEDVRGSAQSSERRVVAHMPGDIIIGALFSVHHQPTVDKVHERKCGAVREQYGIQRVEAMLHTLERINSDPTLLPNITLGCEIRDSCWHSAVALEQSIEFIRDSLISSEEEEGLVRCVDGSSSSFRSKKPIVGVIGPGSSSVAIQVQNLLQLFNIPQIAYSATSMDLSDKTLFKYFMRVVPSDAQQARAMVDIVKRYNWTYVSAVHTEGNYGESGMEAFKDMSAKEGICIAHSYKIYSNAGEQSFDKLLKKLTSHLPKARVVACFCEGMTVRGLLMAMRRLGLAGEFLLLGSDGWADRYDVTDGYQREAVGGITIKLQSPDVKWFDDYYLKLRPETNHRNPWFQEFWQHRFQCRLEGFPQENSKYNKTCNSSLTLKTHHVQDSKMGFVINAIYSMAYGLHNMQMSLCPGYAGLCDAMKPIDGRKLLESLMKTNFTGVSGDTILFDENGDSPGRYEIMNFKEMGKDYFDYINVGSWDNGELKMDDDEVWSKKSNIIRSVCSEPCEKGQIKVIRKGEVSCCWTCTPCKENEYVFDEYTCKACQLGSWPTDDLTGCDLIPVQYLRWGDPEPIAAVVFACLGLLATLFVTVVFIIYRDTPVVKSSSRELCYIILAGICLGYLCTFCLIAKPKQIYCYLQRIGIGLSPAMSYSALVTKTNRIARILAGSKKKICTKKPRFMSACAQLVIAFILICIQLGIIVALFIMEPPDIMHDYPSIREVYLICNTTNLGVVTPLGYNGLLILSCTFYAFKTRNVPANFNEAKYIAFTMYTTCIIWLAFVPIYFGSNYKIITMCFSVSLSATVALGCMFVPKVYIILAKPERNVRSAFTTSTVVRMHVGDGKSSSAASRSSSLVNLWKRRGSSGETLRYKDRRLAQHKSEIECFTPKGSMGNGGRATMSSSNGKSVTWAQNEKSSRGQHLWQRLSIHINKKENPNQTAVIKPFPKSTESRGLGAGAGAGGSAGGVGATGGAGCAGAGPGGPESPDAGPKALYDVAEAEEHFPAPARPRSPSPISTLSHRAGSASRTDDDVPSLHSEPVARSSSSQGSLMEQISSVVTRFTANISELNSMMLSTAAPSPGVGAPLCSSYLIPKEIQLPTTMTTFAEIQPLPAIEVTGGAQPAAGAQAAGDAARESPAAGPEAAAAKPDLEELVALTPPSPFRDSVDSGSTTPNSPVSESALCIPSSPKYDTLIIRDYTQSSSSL
# [3] = Aqueous solubility of the compound in water; type: physicochemical
# [4] = Drug level in blood of rat at 10 mg/kg, ip at 40 mins post dose; type: ADME, organism-based; details: read-out: Drug uptake
# [5] = target: Metabotropic glutamate receptor 1 (Homo sapiens) (UniProt Q13255); test: Activity at mGluR1 (unknown origin)
# Sequence of Metabotropic glutamate receptor 1 (Homo sapiens) (Q13255 19-1194 limits assumed): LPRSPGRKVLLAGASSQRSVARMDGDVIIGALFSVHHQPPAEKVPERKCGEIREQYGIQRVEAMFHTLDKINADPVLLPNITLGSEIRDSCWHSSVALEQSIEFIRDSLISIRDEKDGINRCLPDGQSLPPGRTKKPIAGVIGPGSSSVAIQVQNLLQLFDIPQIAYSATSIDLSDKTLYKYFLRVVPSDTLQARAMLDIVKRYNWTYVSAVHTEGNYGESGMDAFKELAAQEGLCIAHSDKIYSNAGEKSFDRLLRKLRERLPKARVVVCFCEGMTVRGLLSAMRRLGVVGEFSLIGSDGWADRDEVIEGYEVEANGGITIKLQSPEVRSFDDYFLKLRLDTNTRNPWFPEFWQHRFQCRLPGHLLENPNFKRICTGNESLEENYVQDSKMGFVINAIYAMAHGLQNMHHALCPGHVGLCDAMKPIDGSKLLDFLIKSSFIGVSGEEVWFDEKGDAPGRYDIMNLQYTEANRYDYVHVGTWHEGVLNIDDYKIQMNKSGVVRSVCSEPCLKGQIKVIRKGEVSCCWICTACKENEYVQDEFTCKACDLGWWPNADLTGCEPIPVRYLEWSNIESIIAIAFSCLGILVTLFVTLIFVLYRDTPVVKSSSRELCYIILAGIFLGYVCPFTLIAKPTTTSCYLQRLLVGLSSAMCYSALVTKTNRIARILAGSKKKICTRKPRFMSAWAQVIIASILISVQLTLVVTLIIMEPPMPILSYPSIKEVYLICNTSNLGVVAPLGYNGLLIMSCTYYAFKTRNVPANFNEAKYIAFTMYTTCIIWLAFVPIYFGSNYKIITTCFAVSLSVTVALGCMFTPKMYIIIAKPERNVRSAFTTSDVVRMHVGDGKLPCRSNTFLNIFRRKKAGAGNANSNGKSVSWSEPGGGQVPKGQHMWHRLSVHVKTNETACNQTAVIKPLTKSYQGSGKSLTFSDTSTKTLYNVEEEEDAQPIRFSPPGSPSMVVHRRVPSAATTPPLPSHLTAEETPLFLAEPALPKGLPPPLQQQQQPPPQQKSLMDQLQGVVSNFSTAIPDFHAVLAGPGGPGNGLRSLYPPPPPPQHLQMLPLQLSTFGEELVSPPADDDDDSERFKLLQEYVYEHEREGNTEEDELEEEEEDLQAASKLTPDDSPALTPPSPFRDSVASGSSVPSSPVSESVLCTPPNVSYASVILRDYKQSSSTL
Compound,inhibition [1] [%],also measured
CC1CCN(c2c(S(=O)(=O)c3ccc(Cl)c(Cl)c3)cnc3ccc(F)cc23)CC1,91,minimal effective dose (Rattus norvegicus): 30 mg/kg; Ki [2]: 55.6 nM; solubility [3]: < 3 µM; concentration at 40 min [4]: 46 ng/mL
O=S(=O)(c1ccccc1)c1cnc2ccccc2c1N1CCCCC1,71.4,Ki [2]: 307 nM
Cc1ccc(S(=O)(=O)c2cnc3ccccc3c2N2CCOCC2)cc1C,,Activity [5]: inactive
CC1CCN(c2c(S(=O)(=O)c3ccc(Cl)c(Cl)c3)cnc3ccc(Cl)cc23)CC1,86,minimal effective dose (Rattus norvegicus): > 30 mg/kg; Ki [2]: 103 nM; solubility [3]: < 3 µM; concentration at 40 min [4]: 55 ng/mL
O=S(=O)(c1ccccc1)c1cnc2ccccc2c1N1CCCCCC1,79.9,Ki [2]: 310 nM
N#Cc1cc(F)cc(S(=O)(=O)c2cnc3cc(Cl)ccc3c2N2CCC(CO)CC2)c1,,minimal effective dose (Rattus norvegicus): > 10 mg/kg; Ki [2]: 24.1 nM; solubility [3]: 15 to 45 µM; concentration at 40 min [4]: 608 ng/mL
CC1CCN(c2c(S(=O)(=O)c3cc(F)cc(F)c3)cnc3cc(Cl)ccc23)CC1,94,Ki [2]: 68.2 nM
CC1CCN(c2c(S(=O)(=O)c3ccc(Cl)cc3)cnc3ccc(Cl)cc23)CC1,92,Ki [2]: 435 nM
CCN(CC)c1c(S(=O)(=O)c2ccc(C)cc2)cnc2ccccc12,78.3,Ki [2]: 201 nM
O=S(=O)(c1cccc(F)c1)c1cnc2ccc(Cl)cc2c1N1CCOCC1,0,
COc1ccc(S(=O)(=O)c2cnc3ccc(F)cc3c2N2CCC(C)CC2)cc1Cl,82,
Cc1ccc(S(=O)(=O)c2cnc3ccc(Cl)cc3c2N2CCC(C)CC2)cc1F,68,
Cc1ccc(S(=O)(=O)c2cnc3c(F)cccc3c2N2CCOCC2)cc1,23,
Cc1cc(C)cc(S(=O)(=O)c2cnc3ccc(Cl)cc3c2N2CCC(C)CC2)c1,49,
O=S(=O)(c1cc(Cl)cc(Cl)c1)c1cnc2ccc(Cl)cc2c1N1CCOCC1,14,
Cc1ccc2ncc(S(=O)(=O)c3ccc(F)cc3)c(N3CCOCC3)c2c1,18,
Cc1ccc(S(=O)(=O)c2cnc3ccc(F)cc3c2N2CCC(C)CC2)cc1F,86,
Cc1ccc2ncc(S(=O)(=O)c3ccc(C#N)cc3)c(N3CCC(C)CC3)c2c1,55,
O=S(=O)(c1ccc(Cl)cc1)c1cnc2ccc(Cl)cc2c1N1CCOCC1,15,
N#Cc1ccc(S(=O)(=O)c2cnc3ccc(F)cc3c2N2CCOCC2)cc1,-3,
N#Cc1cccc(S(=O)(=O)c2cnc3cc(Cl)ccc3c2N2CCOCC2)c1,73,
CC1CCN(c2c(S(=O)(=O)c3ccc(Cl)cc3)cnc3cc(Cl)ccc23)CC1,91,
O=S(=O)(c1cccc(F)c1)c1cnc2c(F)cccc2c1N1CCOCC1,23,

Compound,inhibition [1] [%],also measured
COc1cccc(S(=O)(=O)c2cnc3ccc(Cl)cc3c2N2CCC(C)CC2)c1,87,
Cc1ccc2ncc(S(=O)(=O)c3cccc(F)c3)c(N3CCC(C)CC3)c2c1,94,solubility [3]: < 3 µM
COc1ccc2ncc(S(=O)(=O)c3ccc(C)c(Cl)c3)c(N3CCC(C)CC3)c2c1,85,
Cc1ccc(S(=O)(=O)c2cnc3ccc(Cl)cc3c2N2CCOCC2)cc1C,90,
Cc1ccc2ncc(S(=O)(=O)c3ccc(F)c(F)c3)c(N3CCOCC3)c2c1,24,
COc1ccc2ncc(S(=O)(=O)c3ccc(Cl)c(Cl)c3)c(N3CCC(C)CC3)c2c1,87,
Cc1ccc(S(=O)(=O)c2cnc3ccc(Cl)cc3c2N2CCOCC2)cc1Cl,53,
O=S(=O)(c1ccc(F)cc1)c1cnc2ccc(F)cc2c1N1CCOCC1,2,
Cc1ccc(S(=O)(=O)c2cnc3cc(Cl)ccc3c2N2CCC(C)CC2)cc1F,85,
COc1ccc(S(=O)(=O)c2cnc3ccc(F)cc3c2N2CCOCC2)cc1OC,-5,
O=S(=O)(c1ccc(Cl)c(Cl)c1)c1cnc2cc(Cl)ccc2c1N1CCOCC1,86,
COc1ccc2ncc(S(=O)(=O)c3ccc(Cl)c(Cl)c3)c(N3CCOCC3)c2c1,29,
O=S(=O)(c1ccc(F)c(Cl)c1)c1cnc2ccc(F)cc2c1N1CCOCC1,58,
CC1CCN(c2c(S(=O)(=O)c3ccccc3)cnc3c(F)cccc23)CC1,13,
Cc1ccc(S(=O)(=O)c2cnc3ccccc3c2NCc2ccccc2)cc1,73.5,Ki [2]: 198 nM
Cc1cc(C)cc(S(=O)(=O)c2cnc3cc(Cl)ccc3c2N2CCOCC2)c1,24,
COc1ccc(S(=O)(=O)c2cnc3cc(F)ccc3c2N2CCOCC2)cc1Cl,53,
O=S(=O)(c1cc(F)cc(F)c1)c1cnc2ccc(Cl)cc2c1N1CCOCC1,7,
COc1cccc(S(=O)(=O)c2cnc3ccc(OC)cc3c2N2CCOCC2)c1,20,
N#Cc1cccc(S(=O)(=O)c2cnc3cc(F)ccc3c2N2CCSCC2)c1,80.9,
O=S(=O)(c1ccc(F)c(F)c1)c1cnc2ccc(F)cc2c1N1CCOCC1,10,
COc1cccc(S(=O)(=O)c2cnc3ccc(F)cc3c2N2CCOCC2)c1,41,
CC1CCN(c2c(S(=O)(=O)c3cc(Cl)cc(Cl)c3)cnc3c(F)cccc23)CC1,82,

Compound,inhibition [1] [%],also measured
COc1ccc(S(=O)(=O)c2cnc3cc(Cl)ccc3c2N2CCC(C)CC2)cc1Cl,93,
COc1cccc(S(=O)(=O)c2cnc3ccc(Cl)cc3c2N2CCOCC2)c1,28,
CC1CCN(c2c(S(=O)(=O)c3cccc(F)c3)cnc3c(F)cccc23)CC1,62,
CC1CCN(c2c(S(=O)(=O)c3ccc(F)c(F)c3)cnc3ccc(Cl)cc23)CC1,72,
COc1ccc(S(=O)(=O)c2cnc3cc(Cl)ccc3c2N2CCOCC2)cc1Cl,62,
Cc1ccc(S(=O)(=O)c2cnc3cc(F)ccc3c2N2CCOCC2)cc1,33,
CC1CCN(c2c(S(=O)(=O)c3ccc(Cl)c(Cl)c3)cnc3cc(Cl)ccc23)CC1,89,
COc1ccc(S(=O)(=O)c2cnc3ccc(C)cc3c2N2CCC(C)CC2)cc1Cl,93,
Cc1ccc(S(=O)(=O)c2cnc3cc(Cl)ccc3c2N2CCOCC2)cc1C,87,
CC1CCN(c2c(S(=O)(=O)c3ccc(F)cc3)cnc3cc(F)ccc23)CC1,74.5 to 75,
COc1ccc2ncc(S(=O)(=O)c3ccc(F)cc3)c(N3CCC(C)CC3)c2c1,27,
COc1ccc(S(=O)(=O)c2cnc3ccc(Cl)cc3c2N2CCOCC2)cc1Cl,33,
CC1CCN(c2c(S(=O)(=O)c3ccccc3)cnc3ccccc23)CC1,89.2,Ki [2]: 108 nM
O=S(=O)(c1cc(F)cc(F)c1)c1cnc2ccc(F)cc2c1N1CCOCC1,3,
O=S(=O)(c1ccc(Cl)c(Cl)c1)c1cnc2cc(F)ccc2c1N1CCOCC1,86,
CC1CCN(c2c(S(=O)(=O)c3cc(F)cc(F)c3)cnc3c(F)cccc23)CC1,9,
O=S(=O)(c1ccccc1)c1cnc2ccccc2c1Nc1ccccc1,3.6,
O=S(=O)(c1ccc(F)cc1)c1cnc2cc(Cl)ccc2c1N1CCC(CO)CC1,75,
O=S(=O)(c1cccc(Cl)c1)c1cnc2cc(Cl)ccc2c1N1CCC(CO)CC1,,minimal effective dose (Rattus norvegicus): 10 mg/kg; Ki [2]: 30.9 nM; solubility [3]: 15 to 45 µM; concentration at 40 min [4]: 193 ng/mL
COc1ccc2ncc(S(=O)(=O)c3cc(F)cc(F)c3)c(N3CCOCC3)c2c1,3,
Cc1ccc2ncc(S(=O)(=O)c3ccc(C)c(Cl)c3)c(N3CCOCC3)c2c1,75,
CC1CCN(c2c(S(=O)(=O)c3ccc(F)cc3)cnc3ccc(Cl)cc23)CC1,89,
COc1ccc2ncc(S(=O)(=O)c3ccc(Cl)cc3)c(N3CCC(C)CC3)c2c1,91,

# Reference: ChEMBL document CHEMBL4052615, “Discovery of 4-amino-3-arylsulfoquinolines, a novel non-acetylenic chemotype of metabotropic glutamate 5 (mGlu5) receptor negative allosteric modulators” (Eur J Med Chem, 2017)
